From ChEMBL document CHEMBL3414433, “Discovery and profiling of a selective and efficacious Syk inhibitor” (J Med Chem, 2015) come the findings set out here.

Data set [1] can be described thus: Mean residence time in Sprague-Dawley rat at 1 mg/kg, iv and 3 mg/kg, po administered as cassette dosing. Type of data set: ADME, organism-based. The following applies: in vivo. Summed up:
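Rats were dosed i.v. at 1 mg/kg in NMP/PEG200 (3:7) and p.o. at 3 mg/kg in CMC/water/Tween (0.5:99:0.5). PK parameters were derived from blood concentration–time curves for both routes.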

Data set [2] deals with Rattus norvegicus. Description: Dose normalized AUC in Sprague-Dawley rat at 1 mg/kg, iv administered as cassette dosing. Format: ADME, organism-based. Also on record: dose 1 mg/kg, route intravenous. The following applies: in vivo. Summed up: (§1)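 Rat PK: i.v. 1 mg/kg in NMP/PEG200 (3:7); p.o. 3 mg/kg in CMC/water/Tween (0.5:99:0.5). Exposure values dose normalized.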
For data set [3], the system named is Rattus norvegicus. Description: Dose normalized AUC in Sprague-Dawley rat at 3 mg/kg, po administered as cassette dosing. Type of data set: ADME, organism-based. Also on record: dose 3 mg/kg, route oral. The following applies: in vivo. The procedure, abridged: as §1
The subject of data set [4] is Canis familiaris. Description: Dose normalized Cmax in Beagle dog at 0.1 mg/kg, iv and 0.3 mg/kg, po. Format: ADME, organism-based, Canis lupus familiaris. The following applies: in vivo. Summed up: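 One-in-one dosing in Beagle dogs: i.v. 0.1 mg/kg in NMP/PEG200 (3:7); p.o. 0.3 mg/kg in MC/water (0.5:99.5). Exposure values dose normalized.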
Data set [5] concerns the target T1, Tyrosine-protein kinase receptor UFO (Homo sapiens, UniProt P30530).
T1 sequence (P30530 whole entry): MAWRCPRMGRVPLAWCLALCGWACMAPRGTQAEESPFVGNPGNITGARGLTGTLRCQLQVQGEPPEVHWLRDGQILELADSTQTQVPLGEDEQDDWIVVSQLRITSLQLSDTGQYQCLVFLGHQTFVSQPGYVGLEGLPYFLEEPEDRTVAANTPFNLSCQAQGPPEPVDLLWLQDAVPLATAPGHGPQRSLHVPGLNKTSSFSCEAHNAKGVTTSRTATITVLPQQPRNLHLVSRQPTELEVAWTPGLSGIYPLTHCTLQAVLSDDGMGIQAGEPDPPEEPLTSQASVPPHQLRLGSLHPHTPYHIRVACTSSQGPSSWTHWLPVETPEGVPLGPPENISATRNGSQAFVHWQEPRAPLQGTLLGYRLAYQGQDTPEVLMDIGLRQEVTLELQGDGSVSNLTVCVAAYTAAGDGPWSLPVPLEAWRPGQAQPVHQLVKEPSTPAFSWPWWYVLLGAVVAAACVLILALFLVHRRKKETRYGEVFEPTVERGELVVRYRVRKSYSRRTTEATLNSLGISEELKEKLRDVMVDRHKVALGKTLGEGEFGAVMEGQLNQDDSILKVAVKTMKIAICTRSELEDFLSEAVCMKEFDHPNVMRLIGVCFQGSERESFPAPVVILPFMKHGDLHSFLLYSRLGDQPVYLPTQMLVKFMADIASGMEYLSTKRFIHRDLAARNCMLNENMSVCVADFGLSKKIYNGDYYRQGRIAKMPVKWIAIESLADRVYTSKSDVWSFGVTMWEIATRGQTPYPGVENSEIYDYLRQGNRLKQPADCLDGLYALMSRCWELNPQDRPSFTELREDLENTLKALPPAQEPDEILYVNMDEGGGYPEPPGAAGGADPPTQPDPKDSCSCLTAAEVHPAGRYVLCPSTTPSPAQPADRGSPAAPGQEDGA
In words: Competitive binding affinity to human AXL.

For data set [6], the target named is Mitotic checkpoint serine/threonine-protein kinase BUB1 (Homo sapiens, UniProt O43683). In words: Competitive binding affinity to human BUB1.
Data set [7] has as its target Serine/threonine-protein kinase PAK 4 (Homo sapiens, UniProt O96013). Description: Competitive binding affinity to human PAK4.
The target of data set [8] is STE20-like serine/threonine-protein kinase (Homo sapiens, UniProt Q9H2G2). Description: Competitive binding affinity to human SLK.
Data set [9] deals with T2, Tyrosine-protein kinase ZAP-70 (Homo sapiens, UniProt P43403).
T2 sequence (P43403 whole entry): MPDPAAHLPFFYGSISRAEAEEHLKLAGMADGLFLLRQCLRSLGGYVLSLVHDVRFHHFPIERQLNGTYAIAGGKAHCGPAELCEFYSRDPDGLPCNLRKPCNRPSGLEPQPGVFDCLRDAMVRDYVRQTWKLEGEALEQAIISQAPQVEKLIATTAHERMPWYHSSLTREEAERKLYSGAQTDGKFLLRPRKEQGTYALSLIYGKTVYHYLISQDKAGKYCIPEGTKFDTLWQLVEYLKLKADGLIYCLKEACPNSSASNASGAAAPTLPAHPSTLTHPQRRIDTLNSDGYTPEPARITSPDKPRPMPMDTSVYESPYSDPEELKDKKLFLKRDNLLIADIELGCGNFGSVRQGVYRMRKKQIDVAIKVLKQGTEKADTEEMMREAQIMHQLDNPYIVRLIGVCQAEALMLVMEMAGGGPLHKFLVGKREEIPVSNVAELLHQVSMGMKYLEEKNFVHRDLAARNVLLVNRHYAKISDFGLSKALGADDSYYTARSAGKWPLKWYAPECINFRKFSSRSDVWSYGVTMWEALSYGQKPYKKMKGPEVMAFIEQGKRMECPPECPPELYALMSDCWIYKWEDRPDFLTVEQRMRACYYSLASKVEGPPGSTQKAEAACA
In words: Inhibition of ZAP70 in anti-CD3 stimulated human Jurkat T cells assessed as SLP76 phosphorylation at Y128 preincubated for 30 mins followed by anti-CD3 stimulation measured after 2 mins by FACS analysis. Type of data set: cell-based. The procedure, abridged:
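Jurkat T cells washed in RPMI/0.1% FCS, preincubated with compound 30 min at 37 °C, stimulated with anti-TCR OKT3 (30 μg/mL final) 2 min at 37 °C, fixed in 2% PFA, permeabilized in 90% methanol, stained anti-SLP76 pY128 80 min at RT; flow cytometry. IC50 from factor F = MFI × percent positive cells.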
In general terms: Flow cytometry measures light scatter and fluorescence of single cells or particles in a stream.

Data set [10] relates to Rattus norvegicus. In words: In vivo inhibition of Syk in Lewis rat assessed as reduction in FcgR-induced SLP76 phosphorylation in peripheral blood monocytes at 22 mg/kg, po measured after 24 hrs relative to vehicle-treated control. Type of data set: functional. The procedure, abridged:
(§2)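 Single oral dose of 22 mg/kg to Lewis rats; blood sampled at 2, 4 and 24 h after dosing for compound level and ex vivo FcγR-induced phospho-SLP76 in peripheral blood monocytes.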

Data set [11] is described as follows: Drug uptake in Lewis rat blood at 22 mg/kg, po measured after 24 hrs. Format: ADME, organism-based. Set-up: dose 22 mg/kg, route oral. To be noted: read-out: Drug uptake. Summed up:
as §2

Data set [12] in a line: Drug uptake in blood of Lewis rat collagen-induced arthritis model at 30 mg/kg, po qd administered on day 15 post immunization measured at 4 hrs on day 18. Type of data set: ADME, organism-based. Set-up: dose 30 mg/kg, route oral. To be noted: read-out: Drug uptake. Summed up: (§3)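 Collagen-arthritic Lewis rats given 3, 10 or 30 mg/kg p.o. once daily from day 15; blood levels measured on day 18 (third day of treatment) at 4, 8 and 24 h after dosing.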

Data set [13] can be described thus: Drug uptake in blood of Lewis rat collagen-induced arthritis model at 3 mg/kg, po qd administered on day 15 post immunization measured at 24 hrs on day 18. Type of data set: ADME, organism-based. To be noted: read-out: Drug uptake. Also on record: dose 3 mg/kg, route oral. Summed up: as §3
The species entered for data set [14] is Rattus norvegicus. In words: Hepatotoxicity in rat assessed as bile plugs measured for 4 weeks by GLP study. Type of data set: toxicity, organism-based. The following applies: in vivo, 672 h.
The species entered for data set [15] is Rattus norvegicus. In words: Hepatotoxicity in rat assessed as portal inflammation measured for 4 weeks by GLP study. To be noted: in vivo, 672 h. Format: toxicity, organism-based.
Data set [16] addresses Voltage-gated inwardly rectifying potassium channel KCNH2 (Homo sapiens, UniProt Q12809). Description: Inhibition of human ERG by GLP study.

Broadly, the MRT is the average time that molecules of a dose stay in the body. As a reminder, the Kd is the free concentration of one partner at which half of the binding sites on the other are occupied at equilibrium, for simple one-to-one binding. Low values mean higher affinity, high ones lower affinity. What is called IC50 is the concentration at which inhibition is half-maximal. One may read the inhibition in vivo as the share of the control response that was lost under treatment.

Chain of Voltage-gated inwardly rectifying potassium channel KCNH2 (Q12809 whole entry): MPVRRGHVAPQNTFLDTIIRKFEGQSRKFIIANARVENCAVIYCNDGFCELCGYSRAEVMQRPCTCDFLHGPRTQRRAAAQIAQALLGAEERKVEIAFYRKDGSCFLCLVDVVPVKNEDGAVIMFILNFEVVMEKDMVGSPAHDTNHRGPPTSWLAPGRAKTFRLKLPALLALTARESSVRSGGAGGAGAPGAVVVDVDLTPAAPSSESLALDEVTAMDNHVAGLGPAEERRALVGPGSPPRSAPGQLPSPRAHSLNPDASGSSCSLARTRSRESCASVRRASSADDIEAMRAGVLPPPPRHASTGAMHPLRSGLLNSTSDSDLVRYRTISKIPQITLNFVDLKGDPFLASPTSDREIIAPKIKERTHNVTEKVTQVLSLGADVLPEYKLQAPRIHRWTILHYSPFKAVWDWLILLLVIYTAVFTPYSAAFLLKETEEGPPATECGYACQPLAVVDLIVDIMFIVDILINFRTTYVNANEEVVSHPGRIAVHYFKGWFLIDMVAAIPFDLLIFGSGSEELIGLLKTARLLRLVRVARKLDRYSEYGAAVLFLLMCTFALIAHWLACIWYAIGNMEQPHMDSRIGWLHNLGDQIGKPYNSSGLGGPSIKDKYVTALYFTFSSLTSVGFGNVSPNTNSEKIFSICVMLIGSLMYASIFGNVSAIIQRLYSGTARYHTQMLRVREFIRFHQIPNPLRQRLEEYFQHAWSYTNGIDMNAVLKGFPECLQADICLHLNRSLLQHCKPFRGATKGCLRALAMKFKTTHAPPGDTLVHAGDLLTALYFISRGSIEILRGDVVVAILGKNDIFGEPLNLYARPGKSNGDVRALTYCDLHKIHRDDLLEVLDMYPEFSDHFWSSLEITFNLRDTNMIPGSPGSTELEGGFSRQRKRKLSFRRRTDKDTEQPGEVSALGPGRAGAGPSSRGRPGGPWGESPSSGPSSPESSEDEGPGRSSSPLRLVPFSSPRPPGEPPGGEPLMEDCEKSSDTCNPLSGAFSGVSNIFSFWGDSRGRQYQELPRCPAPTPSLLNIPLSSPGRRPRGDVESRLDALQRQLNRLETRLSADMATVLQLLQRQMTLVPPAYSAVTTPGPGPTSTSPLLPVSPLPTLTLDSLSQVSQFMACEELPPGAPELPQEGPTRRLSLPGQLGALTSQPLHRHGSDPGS
Chain of Mitotic checkpoint serine/threonine-protein kinase BUB1 (O43683 whole entry): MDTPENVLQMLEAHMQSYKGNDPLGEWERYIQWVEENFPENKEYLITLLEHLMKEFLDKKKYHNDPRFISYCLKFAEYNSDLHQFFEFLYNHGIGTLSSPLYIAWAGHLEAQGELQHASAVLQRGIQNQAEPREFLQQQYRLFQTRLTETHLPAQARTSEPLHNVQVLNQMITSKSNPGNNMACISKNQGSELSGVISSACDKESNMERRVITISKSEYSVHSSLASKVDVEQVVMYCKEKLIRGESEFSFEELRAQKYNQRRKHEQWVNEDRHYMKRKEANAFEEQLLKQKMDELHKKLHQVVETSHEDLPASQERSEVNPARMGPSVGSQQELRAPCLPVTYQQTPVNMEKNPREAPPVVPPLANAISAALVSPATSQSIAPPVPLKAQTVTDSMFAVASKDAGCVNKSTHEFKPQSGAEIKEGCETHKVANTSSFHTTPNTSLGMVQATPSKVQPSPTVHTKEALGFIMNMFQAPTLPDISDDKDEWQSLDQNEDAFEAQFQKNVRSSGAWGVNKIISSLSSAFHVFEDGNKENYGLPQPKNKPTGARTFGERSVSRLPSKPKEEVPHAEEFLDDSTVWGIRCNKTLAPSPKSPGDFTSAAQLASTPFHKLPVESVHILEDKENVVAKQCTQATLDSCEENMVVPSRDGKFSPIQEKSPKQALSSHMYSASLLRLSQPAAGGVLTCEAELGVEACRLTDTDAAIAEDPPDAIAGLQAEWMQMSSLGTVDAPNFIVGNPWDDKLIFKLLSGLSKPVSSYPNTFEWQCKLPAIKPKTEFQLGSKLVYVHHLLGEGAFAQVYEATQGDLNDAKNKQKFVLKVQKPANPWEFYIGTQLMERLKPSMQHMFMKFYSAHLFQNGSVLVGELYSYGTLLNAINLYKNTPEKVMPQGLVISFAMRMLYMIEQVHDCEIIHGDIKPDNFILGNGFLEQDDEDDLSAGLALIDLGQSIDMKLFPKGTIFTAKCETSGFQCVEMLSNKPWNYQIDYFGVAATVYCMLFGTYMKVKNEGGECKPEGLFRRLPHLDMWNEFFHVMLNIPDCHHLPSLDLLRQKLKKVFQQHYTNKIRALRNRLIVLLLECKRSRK
Chain of STE20-like serine/threonine-protein kinase (Q9H2G2 whole entry): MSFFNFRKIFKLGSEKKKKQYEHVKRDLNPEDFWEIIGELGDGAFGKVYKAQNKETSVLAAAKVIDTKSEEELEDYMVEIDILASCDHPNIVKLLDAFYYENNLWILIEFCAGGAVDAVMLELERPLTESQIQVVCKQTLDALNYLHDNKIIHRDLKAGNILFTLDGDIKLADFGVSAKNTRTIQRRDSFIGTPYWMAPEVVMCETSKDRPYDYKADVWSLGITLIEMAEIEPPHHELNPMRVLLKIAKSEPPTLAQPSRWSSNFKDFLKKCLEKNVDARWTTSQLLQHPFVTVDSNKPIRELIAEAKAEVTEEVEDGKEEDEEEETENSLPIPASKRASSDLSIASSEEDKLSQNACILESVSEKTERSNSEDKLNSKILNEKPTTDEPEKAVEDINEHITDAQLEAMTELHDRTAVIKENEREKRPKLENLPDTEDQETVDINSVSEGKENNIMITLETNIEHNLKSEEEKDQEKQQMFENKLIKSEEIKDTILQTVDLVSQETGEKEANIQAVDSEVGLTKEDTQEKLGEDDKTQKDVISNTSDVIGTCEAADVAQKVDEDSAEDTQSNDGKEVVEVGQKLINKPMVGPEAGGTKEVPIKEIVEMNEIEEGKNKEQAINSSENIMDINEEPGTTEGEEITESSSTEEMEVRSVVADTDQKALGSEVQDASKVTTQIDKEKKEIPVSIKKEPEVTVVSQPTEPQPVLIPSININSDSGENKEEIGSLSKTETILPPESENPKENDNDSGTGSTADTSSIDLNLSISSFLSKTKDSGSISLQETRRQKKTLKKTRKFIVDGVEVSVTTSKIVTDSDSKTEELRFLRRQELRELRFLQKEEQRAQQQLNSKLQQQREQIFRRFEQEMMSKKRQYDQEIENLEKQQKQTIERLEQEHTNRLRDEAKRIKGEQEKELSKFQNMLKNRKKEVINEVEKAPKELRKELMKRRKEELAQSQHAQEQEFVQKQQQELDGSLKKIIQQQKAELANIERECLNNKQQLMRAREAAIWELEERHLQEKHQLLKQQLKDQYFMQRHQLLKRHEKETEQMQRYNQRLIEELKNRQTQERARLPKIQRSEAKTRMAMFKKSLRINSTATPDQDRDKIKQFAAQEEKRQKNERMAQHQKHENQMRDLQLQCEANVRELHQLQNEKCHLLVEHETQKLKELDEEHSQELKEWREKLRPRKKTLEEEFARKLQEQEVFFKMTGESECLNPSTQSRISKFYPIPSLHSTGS
Chain of Serine/threonine-protein kinase PAK 4 (O96013 whole entry): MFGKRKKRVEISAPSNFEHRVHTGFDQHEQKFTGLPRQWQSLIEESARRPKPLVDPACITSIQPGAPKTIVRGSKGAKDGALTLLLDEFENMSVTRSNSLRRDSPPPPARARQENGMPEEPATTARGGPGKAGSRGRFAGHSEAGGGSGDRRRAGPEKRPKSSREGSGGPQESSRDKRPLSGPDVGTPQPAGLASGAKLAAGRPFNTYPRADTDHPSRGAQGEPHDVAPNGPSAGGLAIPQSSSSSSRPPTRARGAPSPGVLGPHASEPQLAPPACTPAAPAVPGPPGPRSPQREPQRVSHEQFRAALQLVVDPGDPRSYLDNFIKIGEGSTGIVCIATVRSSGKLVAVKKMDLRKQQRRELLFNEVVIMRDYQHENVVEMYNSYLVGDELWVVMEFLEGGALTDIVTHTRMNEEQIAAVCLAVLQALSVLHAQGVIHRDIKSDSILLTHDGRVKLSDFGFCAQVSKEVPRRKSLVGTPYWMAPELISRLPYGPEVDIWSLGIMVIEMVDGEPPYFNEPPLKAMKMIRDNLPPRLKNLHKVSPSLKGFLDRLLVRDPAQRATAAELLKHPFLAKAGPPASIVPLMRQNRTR

In turn, `NC(=O)c1nnc(N[C@@H]2CCCC[C@@H]2N)nc1Nc1cccc2cc[nH]c12` came in with an MRT in data set [1] of 8.7 h. Moreover, the results for the AUC/dose in data set [2] and in data set [3] were 1459 nM·h and 877 nM·h, respectively. This compound also showed a Cmax/dose in data set [4] of 139 nM. Further, the Kd in [5] is 71 nM; in data set [6], 240 nM; in data set [7] it was 17 nM; in data set [8] it was 380 nM. Besides, the figures for the IC50 in [9] and in [16] were 2530 nM and 5 µM, respectively. Further, the inhibition in vivo at 22 mg/kg in data set [10] turned out to be 45%. The concentration at 24 h in data set [11] turned out to be 300 nM; in data set [13], 35 nM. Further, the concentration at 4 h in [12] is 2890 nM. Moreover, the Activity result in [14] and in [15] was “Toxic” throughout.
